{"source": "ChEMBL document CHEMBL4414563", "about": "“Pyrimidine Nucleosides from Streptomyces sp. SSA28” (J Nat Prod, 2019)", "note": "Structures can show the parent of a compound that is named as a salt."}
{"system": "HCT-116", "assay": "Cytotoxicity against human HCT116 cells assessed as reduction in cell viability after 24 hrs by SRB assay", "type": "functional, cell-based", "conditions": "HCT-116, 24 h", "procedure,_shortened": "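Human colon cancer HCT-116 cells, read out by sulforhodamine B (SRB) staining, with adriamycin as the positive control.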", "units": {"IC50": "µM"}}
{"smiles": "CC(C)CCC(=O)Nc1ccn([C@H]2CC[C@H](O)[C@@H](C)O2)c(=O)n1", "IC50": "> 20"}
{"smiles": "CC(C)CCC(=O)Nc1ccn([C@H]2CC[C@H](O[C@H]3O[C@H](C)[C@@H](N(C)C)[C@H](O)[C@H]3O)[C@@H](C)O2)c(=O)n1", "IC50": 0.39}
{"smiles": "CCC(C)/C=C/C(=O)Nc1ccn([C@H]2CC[C@H](O[C@H]3O[C@H](C)[C@@H](N(C)C)[C@H](O)[C@H]3O)[C@@H](C)O2)c(=O)n1", "note": "(some centres not stated)", "IC50": 0.89}
{"smiles": "CC(C)C(=O)Nc1ccn([C@H]2CC[C@H](O)[C@@H](C)O2)c(=O)n1", "IC50": "> 20"}
{"smiles": "CC(C)=CCC(=O)Nc1ccn([C@H]2CC[C@H](O)[C@@H](C)O2)c(=O)n1", "IC50": "> 20"}
{"smiles": "CC(C)/C=C/C(=O)Nc1ccn([C@H]2CC[C@H](O)[C@@H](C)O2)c(=O)n1", "IC50": "> 20"}
{"smiles": "CC(=O)Nc1ccn([C@H]2CC[C@H](O)[C@@H](C)O2)c(=O)n1", "IC50": "> 20"}
{"smiles": "CC(C)C(=O)Nc1ccc(C(=O)Nc2ccn([C@H]3CC[C@H](O[C@H]4O[C@H](C)[C@@H](N(C)C)[C@H](O)[C@H]4O)[C@@H](C)O3)c(=O)n2)cc1", "IC50": 6.63}
{"smiles": "CC(C)/C=C/C(=O)Nc1ccn([C@H]2CC[C@H](O[C@H]3O[C@H](C)[C@@H](N(C)C)[C@H](O)[C@H]3O)[C@@H](C)O2)c(=O)n1", "IC50": 0.78}
{"smiles": "C[C@H]1O[C@@H](n2ccc(NC(=O)Cc3ccccc3)nc2=O)CC[C@@H]1O", "IC50": "> 20"}
{"smiles": "C/C=C(\\C)C(=O)Nc1ccn([C@H]2CC[C@H](O[C@H]3O[C@H](C)[C@@H](N(C)C)[C@H](O)[C@H]3O)[C@@H](C)O2)c(=O)n1", "IC50": 6.45}
{"smiles": "CC(C)=CC(=O)Nc1ccn([C@H]2C[C@@H](O)[C@H](O)[C@@H](C)O2)c(=O)n1", "IC50": "> 20"}
{"smiles": "CC(C)CC(=O)Nc1ccn([C@H]2CC[C@H](O[C@H]3O[C@H](C)[C@@H](N(C)C)[C@H](O)[C@H]3O)[C@@H](C)O2)c(=O)n1", "IC50": 2.14}
{"smiles": "COc1cccc2c1C(=O)c1c(O)c3c(c(O)c1C2=O)C[C@@](O)(C(=O)CO)C[C@@H]3O[C@H]1C[C@H](N)[C@H](O)[C@H](C)O1", "note": "[DOXORUBICIN HYDROCHLORIDE]", "IC50": 0.06}
{"smiles": "CC(=O)C(C)Nc1ccc(C(=O)Nc2ccn([C@H]3CC[C@H](O)[C@@H](C)O3)c(=O)n2)cc1", "note": "(some centres not stated)", "IC50": "> 20"}
{"smiles": "C[C@H]1O[C@@H](n2ccc(NC(=O)CC(C)(C)O)nc2=O)CC[C@@H]1O", "IC50": "> 20"}
{"smiles": "CCC(=O)Nc1ccn([C@H]2CC[C@H](O)[C@@H](C)O2)c(=O)n1", "IC50": "> 20"}
